Measurements reported in publication PMC3110074 (ACS chemical neuroscience, 2011).
Where two headings read alike, the source gives them in different places.

Legend:
[1] = cited from earlier work
[2] = system: TH positive neurons in the SNpc; settings: intraperitoneal injection; cited from earlier work
[3] = system: p-c-jun in TH-positive neurons of the SNpc; test: Immunohistochemistry for TH and p-c-jun after MPTP; format: in vivo, C57BL/6J mice; settings: single oral dose 30 mg/kg, seven hr
In short: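 The test compound was given orally 30 min before repeated i.p. MPTP-HCl (2 h intervals) to male C57BL/6J mice, which were killed 7 h after the first MPTP dose; three mice per group. 16 μm SN sections (bregma −3.0) were incubated overnight at 4 °C with sheep anti-TH (1:50) and rabbit anti-p-c-jun Ser73 (1:100), then 2 h with Alexa 594/488 secondaries (1:500). DAPI was used for normalisation. TH+ neurons with nuclear p-c-jun were counted.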

[4] = target: monoamine oxidase B (MAO-B) (Homo sapiens, UniProt P27338); test: MAO-B inhibition; format: biochemical; settings: read-out: IC50 MAO-B
KIT V559D = KIT V559D (Homo sapiens, UniProt P10721, V559D); test: Ambit kinase panel screen, KIT V559D; format: binding; settings: suggested from Ambit panel at 3 μM
[5] = Plasma protein binding, mouse; format: in vitro ADME
[6] = Plasma protein binding, monkey; format: in vitro ADME
CYP P450 2C8 = CYP P450 2C8 (Homo sapiens, UniProt P10632); test: P450 inhibition 2C8; format: in vitro ADME; settings: read-out: IC50 CYP450 2C8
CYP P450 3A4 = CYP P450 3A4 (Homo sapiens, UniProt P08684); settings: read-out: IC50 CYP450 3A4
CYP P450 2E1 = CYP P450 2E1 (Homo sapiens, UniProt P05181); test: P450 inhibition 2E1; format: in vitro ADME; settings: read-out: IC50 CYP450 2E1
PDGFR-β = PDGFR-β (Homo sapiens, UniProt P09619); test: Ambit kinase panel screen, PDGFR-β; format: binding; settings: suggested from Ambit panel at 3 μM
[7] = target: Leucine Rich repeat Kinase 2 (LRRK2) (Homo sapiens, UniProt Q5S007); test: LRRK2 inhibition; format: biochemical; settings: up to 10 μM
[8] = system: c-jun phosphorylation in ventral midbrain; test: Western blot for phospho-c-jun after MPTP; format: in vivo, C57BL/6J mice; settings: MPTP-treated mice, 20 mg/kg oral
In short: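 Mice received the test compound orally 30 min before the first i.p. MPTP-HCl dose and were killed 7 h after that dose; two saline, three MPTP and two MPTP+compound mice. Ventral midbrain was dissected and lysed, and 30 μg nuclear-fraction protein was immunoblotted for phospho-c-jun.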

[9] = system: p-c-jun in substantia nigra tissue lysate; test: ELISA for p-c-jun target modulation after MPTP; format: in vivo, C57BL/6J mice; settings: MPTP-treated mice
In short: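 Male C57BL/6J mice (11 weeks, 25–30 g) got the test compound orally 30 min before the first of repeated i.p. MPTP-HCl doses given at 2 h intervals, and were killed 7 h after the first MPTP dose. SN nuclear extracts were made with protease and phosphatase inhibitors and protein was measured by BCA. Phospho-c-jun Ser63 in 30 μg protein was read by ELISA in duplicate against a recombinant p-c-jun standard curve. Groups were compared by two-tailed unpaired t test.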

CYP P450 1A2 = CYP P450 1A2 (Homo sapiens, UniProt P05177); test: P450 inhibition 1A2; format: in vitro ADME; settings: read-out: IC50 CYP450 1A2
CYP P450 2B6 = CYP P450 2B6 (Homo sapiens, UniProt P20813); test: P450 inhibition 2B6; format: in vitro ADME; settings: read-out: IC50 CYP450 2B6
[10] = Microsomal stability, rat; format: in vitro ADME; settings: rat liver microsomes
[11] = target: monoamine oxidase A (MAO-A) (Homo sapiens, UniProt P21397); test: MAO-A inhibition; format: biochemical; settings: read-out: IC50 MAO-A
[12] = system: striatal catecholamine levels; test: Striatal dopamine, DOPAC and HVA levels after MPTP; format: in vivo, C57BL/6J mice; settings: MPTP-treated mice, 30 mg/kg, 7 days
[13] = system: primary mesencephalic dopaminergic neurons exposed to MPP+; format: cell-based, Sprague Dawley rat; settings: for neuroprotective effect (TH-positive neurons): 10 μM MPP+ for 48 hr
In short: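 Ventral mesencephalon from E14 Sprague-Dawley rat embryos was trypsinised (0.25%, 5 min, 37 °C) and triturated. Cells were plated at 200 000/well on poly-D-lysine/laminin in DMEM/10% HIFBS, then switched after 2 h to SATO selection medium for 5 days with daily changes. Test compound (10–1000 nM) was added 15 min before 10 μM MPP+, with 48 h at 37 °C/5% CO2. Cells were fixed in 4% PFA and TH+ neurons counted blinded. Four wells per concentration, three biological replicates; one-way ANOVA.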

TYK2 = TYK2 (Homo sapiens, UniProt P29597); test: Ambit kinase panel screen, TYK2; format: binding; settings: suggested from Ambit panel at 3 μM
Rat pharmacokinetics = format: in vivo, Sprague-Dawley rats; settings: rats
In short: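 Sprague-Dawley rats (n = 3) were dosed 1 mg/kg i.v. or 2 mg/kg by oral gavage. Blood was drawn into EDTA at 5, 15 and 30 min and at 1, 2, 4, 6 and 8 h. Plasma proteins were precipitated with acetonitrile and the test compound quantified by LC-MS/MS. Noncompartmental analysis gave CL, oral bioavailability, Cmax, AUC, t1/2 and Vd.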

CYP P450 2C19 = CYP P450 2C19 (Homo sapiens, UniProt P33261); settings: read-out: IC50 CYP450 2C19
CYP P450 2C9 = CYP P450 2C9 (Homo sapiens, UniProt P11712); settings: read-out: IC50 CYP450 2C9
347 kinases = test: Ambit kinase panel screen; format: binding; settings: 3 μM
KIT = KIT (Homo sapiens, UniProt P10721); test: Ambit kinase panel screen, KIT; format: binding; settings: suggested from Ambit panel at 3 μM
[14] = Microsomal stability, mouse; format: in vitro ADME; settings: mouse liver microsomes
G2019S LRRK2 = G2019S LRRK2 (Homo sapiens, UniProt Q5S007, G2019S); test: G2019S LRRK2 inhibition; format: biochemical; settings: up to 10 μM
[15] = Mouse brain penetration time course; format: in vivo, C57Bl6 mice; settings: mice, single oral dose 30 mg/kg
[16] = Microsomal stability, human; format: in vitro ADME; settings: human liver microsomes
[17] = Plasma protein binding, rat; format: in vitro ADME
[18] = Plasma protein binding, human; format: in vitro ADME
CYP P450 2A6 = CYP P450 2A6 (Homo sapiens, UniProt P11509); test: P450 inhibition 2A6; format: in vitro ADME; settings: read-out: IC50 CYP450 2A6
CYP P450 2D6 = CYP P450 2D6 (Homo sapiens, UniProt P10635); test: P450 inhibition 2D6; format: in vitro ADME; settings: read-out: IC50 CYP450 2D6
P-glycoprotein (PGP) = P-glycoprotein (PGP) (Homo sapiens, UniProt P08183); test: P-glycoprotein substrate assessment; format: in vitro ADME
[19] = cited from earlier work; remark: listed apart in the source

Chain of TYK2 (P29597 whole entry): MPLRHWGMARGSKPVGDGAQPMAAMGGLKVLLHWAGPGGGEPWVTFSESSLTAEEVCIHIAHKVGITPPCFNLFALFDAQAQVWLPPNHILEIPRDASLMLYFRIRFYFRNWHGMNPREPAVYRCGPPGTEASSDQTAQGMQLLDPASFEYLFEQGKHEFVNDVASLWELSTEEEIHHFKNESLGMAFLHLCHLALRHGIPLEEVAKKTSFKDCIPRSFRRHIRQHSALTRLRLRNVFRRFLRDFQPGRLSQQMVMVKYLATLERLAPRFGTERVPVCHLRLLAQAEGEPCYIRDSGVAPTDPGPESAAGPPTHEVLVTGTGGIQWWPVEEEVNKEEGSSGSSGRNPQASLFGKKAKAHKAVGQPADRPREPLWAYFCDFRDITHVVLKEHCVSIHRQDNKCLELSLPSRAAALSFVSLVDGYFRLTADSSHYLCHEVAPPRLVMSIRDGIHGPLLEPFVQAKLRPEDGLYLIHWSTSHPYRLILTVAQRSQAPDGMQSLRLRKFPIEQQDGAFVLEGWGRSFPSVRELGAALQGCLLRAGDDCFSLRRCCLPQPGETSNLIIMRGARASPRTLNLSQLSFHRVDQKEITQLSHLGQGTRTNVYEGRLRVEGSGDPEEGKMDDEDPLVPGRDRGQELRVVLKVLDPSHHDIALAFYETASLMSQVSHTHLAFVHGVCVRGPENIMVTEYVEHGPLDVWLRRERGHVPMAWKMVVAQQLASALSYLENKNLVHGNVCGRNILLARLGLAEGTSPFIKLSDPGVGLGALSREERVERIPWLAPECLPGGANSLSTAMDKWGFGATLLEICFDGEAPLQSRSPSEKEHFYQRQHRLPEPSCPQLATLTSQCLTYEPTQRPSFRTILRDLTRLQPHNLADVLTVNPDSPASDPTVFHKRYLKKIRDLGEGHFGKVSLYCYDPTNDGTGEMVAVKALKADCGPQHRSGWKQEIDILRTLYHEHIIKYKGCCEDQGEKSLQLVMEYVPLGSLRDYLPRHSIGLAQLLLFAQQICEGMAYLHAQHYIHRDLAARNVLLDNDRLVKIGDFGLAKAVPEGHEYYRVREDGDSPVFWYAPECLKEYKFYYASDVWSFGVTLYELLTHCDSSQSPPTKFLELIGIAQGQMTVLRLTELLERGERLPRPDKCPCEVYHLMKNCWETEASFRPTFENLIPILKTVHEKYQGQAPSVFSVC
Chain of CYP P450 2C19 (P33261 whole entry): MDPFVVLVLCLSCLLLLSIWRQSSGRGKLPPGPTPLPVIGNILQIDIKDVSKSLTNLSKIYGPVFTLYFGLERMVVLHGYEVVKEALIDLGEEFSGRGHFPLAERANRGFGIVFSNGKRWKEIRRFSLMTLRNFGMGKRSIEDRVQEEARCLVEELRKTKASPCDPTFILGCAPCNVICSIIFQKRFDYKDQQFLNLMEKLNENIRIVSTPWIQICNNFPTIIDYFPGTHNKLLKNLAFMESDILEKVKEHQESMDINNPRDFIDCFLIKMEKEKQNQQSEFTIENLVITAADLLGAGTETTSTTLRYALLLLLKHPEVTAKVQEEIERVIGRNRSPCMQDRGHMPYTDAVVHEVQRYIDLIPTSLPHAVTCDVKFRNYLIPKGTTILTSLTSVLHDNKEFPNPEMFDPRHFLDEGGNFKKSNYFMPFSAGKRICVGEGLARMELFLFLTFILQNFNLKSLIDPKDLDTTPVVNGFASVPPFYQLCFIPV
Chain of CYP P450 2B6 (P20813 whole entry): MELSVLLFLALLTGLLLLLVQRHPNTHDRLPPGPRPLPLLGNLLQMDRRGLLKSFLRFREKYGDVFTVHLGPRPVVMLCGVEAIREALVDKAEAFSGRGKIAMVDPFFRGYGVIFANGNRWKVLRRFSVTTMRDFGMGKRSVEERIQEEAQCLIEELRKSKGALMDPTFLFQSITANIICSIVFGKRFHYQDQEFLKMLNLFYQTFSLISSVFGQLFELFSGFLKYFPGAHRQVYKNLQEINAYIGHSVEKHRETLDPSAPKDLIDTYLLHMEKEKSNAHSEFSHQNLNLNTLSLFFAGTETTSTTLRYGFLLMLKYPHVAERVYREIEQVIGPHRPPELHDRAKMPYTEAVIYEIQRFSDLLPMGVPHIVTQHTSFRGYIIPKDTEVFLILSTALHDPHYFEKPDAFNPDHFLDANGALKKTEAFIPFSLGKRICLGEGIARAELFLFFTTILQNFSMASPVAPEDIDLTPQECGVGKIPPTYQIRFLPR
Chain of CYP P450 3A4 (P08684 whole entry): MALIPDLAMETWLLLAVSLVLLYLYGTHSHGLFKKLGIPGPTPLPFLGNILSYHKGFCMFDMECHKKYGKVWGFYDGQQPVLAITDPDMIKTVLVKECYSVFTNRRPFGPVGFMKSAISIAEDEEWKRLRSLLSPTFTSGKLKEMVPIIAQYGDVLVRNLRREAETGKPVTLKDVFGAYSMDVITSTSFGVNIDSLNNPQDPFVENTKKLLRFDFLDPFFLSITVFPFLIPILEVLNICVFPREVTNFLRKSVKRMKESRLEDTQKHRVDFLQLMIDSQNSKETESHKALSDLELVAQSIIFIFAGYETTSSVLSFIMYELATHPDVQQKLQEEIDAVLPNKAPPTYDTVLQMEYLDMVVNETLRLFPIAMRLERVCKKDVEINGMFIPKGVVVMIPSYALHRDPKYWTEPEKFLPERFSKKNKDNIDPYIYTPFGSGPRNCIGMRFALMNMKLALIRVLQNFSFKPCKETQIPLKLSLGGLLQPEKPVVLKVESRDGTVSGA
Chain of monoamine oxidase A (MAO-A) (P21397 whole entry, species assumed): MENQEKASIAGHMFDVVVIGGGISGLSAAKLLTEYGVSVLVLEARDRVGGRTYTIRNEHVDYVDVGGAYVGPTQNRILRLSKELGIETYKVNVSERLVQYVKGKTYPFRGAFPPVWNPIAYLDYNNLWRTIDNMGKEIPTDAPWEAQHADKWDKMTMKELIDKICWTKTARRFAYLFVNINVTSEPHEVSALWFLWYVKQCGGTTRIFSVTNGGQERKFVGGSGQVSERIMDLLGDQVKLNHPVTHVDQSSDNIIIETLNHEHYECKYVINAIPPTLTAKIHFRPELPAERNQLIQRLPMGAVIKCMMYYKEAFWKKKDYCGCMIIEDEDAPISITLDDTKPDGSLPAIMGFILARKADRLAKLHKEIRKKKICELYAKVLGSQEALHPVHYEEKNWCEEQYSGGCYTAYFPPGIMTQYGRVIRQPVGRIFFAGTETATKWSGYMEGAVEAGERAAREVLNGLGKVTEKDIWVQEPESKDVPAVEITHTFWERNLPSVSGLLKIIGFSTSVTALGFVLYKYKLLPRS
Chain of KIT (P10721 26-976): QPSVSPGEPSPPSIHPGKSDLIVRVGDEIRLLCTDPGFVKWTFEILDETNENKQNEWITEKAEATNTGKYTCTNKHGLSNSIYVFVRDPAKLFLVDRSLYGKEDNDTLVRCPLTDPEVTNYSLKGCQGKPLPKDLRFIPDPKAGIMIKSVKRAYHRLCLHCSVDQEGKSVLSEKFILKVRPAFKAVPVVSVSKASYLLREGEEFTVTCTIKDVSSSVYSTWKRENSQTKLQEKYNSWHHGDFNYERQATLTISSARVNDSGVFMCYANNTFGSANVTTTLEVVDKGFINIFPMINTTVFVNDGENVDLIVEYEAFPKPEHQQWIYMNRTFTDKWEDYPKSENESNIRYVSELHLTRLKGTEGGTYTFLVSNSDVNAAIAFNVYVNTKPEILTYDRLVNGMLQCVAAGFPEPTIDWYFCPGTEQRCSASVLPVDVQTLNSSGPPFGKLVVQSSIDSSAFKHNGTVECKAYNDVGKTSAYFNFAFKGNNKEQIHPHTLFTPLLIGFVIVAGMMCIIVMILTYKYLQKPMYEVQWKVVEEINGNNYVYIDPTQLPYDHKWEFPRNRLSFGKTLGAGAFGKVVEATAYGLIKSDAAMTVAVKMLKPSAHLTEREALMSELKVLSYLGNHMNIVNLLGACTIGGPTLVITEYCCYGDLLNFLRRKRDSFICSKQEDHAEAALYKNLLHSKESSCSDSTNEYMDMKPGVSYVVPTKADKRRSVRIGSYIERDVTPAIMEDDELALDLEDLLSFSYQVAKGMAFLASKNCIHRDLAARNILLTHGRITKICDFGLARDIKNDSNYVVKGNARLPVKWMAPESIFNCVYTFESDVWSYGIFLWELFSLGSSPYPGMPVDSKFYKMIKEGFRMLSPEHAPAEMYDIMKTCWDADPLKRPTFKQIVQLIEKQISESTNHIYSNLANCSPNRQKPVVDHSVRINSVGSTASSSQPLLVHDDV
Chain of CYP P450 2C9 (P11712 whole entry): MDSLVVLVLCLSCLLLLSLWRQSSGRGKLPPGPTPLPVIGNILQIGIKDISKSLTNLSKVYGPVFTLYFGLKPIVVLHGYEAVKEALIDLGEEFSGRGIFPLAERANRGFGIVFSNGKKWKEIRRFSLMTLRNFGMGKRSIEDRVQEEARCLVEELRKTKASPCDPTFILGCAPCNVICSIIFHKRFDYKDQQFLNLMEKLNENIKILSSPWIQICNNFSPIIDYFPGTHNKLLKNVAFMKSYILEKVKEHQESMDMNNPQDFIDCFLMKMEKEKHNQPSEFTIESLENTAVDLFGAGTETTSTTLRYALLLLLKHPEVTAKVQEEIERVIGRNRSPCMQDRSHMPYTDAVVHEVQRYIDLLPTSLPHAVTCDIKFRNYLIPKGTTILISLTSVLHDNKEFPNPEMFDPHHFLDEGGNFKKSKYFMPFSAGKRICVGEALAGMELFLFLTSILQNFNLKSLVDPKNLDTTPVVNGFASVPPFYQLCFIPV
Chain of KIT V559D (P10721 26-976 V559D): as the sequence (P10721 26-976) above, with V534D counted along it

In the case of `N[C@@H](Cc1ccc(O)c(O)c1)C(=O)O` [L-DOPA, levodopa], the initial response rates [1] is given as ~90%.

For `Oc1c2ccccc2c2c3c(cccc13)N=N2` [SP600125], the “protection in the chronic MPTP mouse model” value [2] is given as “protective”.

In the case of `Cc1ccc(-c2ncn(-c3ccc(Nc4nccc(-c5cccc(N6CCOCC6)c5)n4)cc3)n2)cn1` [SR-3306], the “number of p-c-jun positive cells compared to MPTP treated mice” value [3] is reported as “dramatic decrease (four-fold)”, the IC50 [4] is reported as > 50 µM and the Kd (KIT V559D) is reported as < 1 µM. The plasma protein binding [5] was 86%, the plasma protein binding [6] was 96% and the IC50 (CYP P450 2C8) was > 50 µM. For the same compound, the IC50 (CYP P450 3A4) was > 50 µM, the IC50 (CYP P450 2E1) was > 50 µM and the Kd (PDGFR-β) was < 1 µM. For the same compound, the “inhibition of LRRK2” value [7] was “not inhibited”, the “phospho-c-jun signal by Western blot” value [8] was “decrease in the phospho-c-jun signal” and the “p-c-jun levels in the ventral midbrain by ELISA” value (shortened to “p-c-jun levels”) ([9]; 10 mg/kg oral) was “no effect”. The “p-c-jun levels” value ([9]; 20 mg/kg oral, p< 0.01) was “statistically significant reduction”, the “p-c-jun levels” value ([9]; 30 mg/kg oral, p < 0.001) was “statistically significant reduction” and the IC50 (CYP P450 1A2) was > 50 µM. For the same compound, the IC50 (CYP P450 2B6) was > 50 µM, the microsomal stability [10] was 30 min and the IC50 [11] was > 50 µM. For the same compound, the “protection of striatal DOPAC levels” value [12] was “some protection”, the “protection of striatal dopamine levels” value [12] was “not able to demonstrate protection” and the “protection of striatal homovanillic acid (HVA) levels” value [12] was “not able to demonstrate protection”. The “neuroprotective effect (TH-positive neurons)” value ([13]; 300 nM) was “greater than 90%”, the “effect on number of TH-positive neurons, compound alone” value ([13]; 1000 nM in the absence of MPP+) was “no effect compared to control” and the “neuroprotective effect (TH-positive neurons)” value ([13]; 1000 nM) was “greater than 90%”. The Kd (TYK2) was < 1 µM, the clearance rate (Rat pharmacokinetics; 1 mg/kg i.v.) was 14 mL/min/kg and the “oral bioavailability (%F)” value (Rat pharmacokinetics; 2 mg/kg p.o. vs 1 mg/kg i.v.) was 31%. For the same compound, the IC50 (CYP P450 2C19) was > 50 µM, the IC50 (CYP P450 2C9) was > 50 µM and the “number of kinases with any hit” value (347 kinases) was 35 out of the 347. The Kd (KIT) was < 1 µM, the microsomal stability [14] was 26 min and the “inhibition of G2019S LRRK2” value (G2019S LRRK2) was “not inhibited”. The brain concentration ([15]; 4 hr) was 3000 nM, the “brain concentration above the >90% neuroprotective concentration” value ([15]; 8 hr) was 7 fold and the brain concentration ([15]; 24 hr) was 230 nM. For the same compound, the microsomal stability [16] was 28 min, the plasma protein binding [17] was 97% and the plasma protein binding [18] was 88%. The IC50 (CYP P450 2A6) was > 50 µM, the IC50 (CYP P450 2D6) was > 50 µM and the “P-glycoprotein (PGP) substrate” value (P-glycoprotein (PGP)) was “not a P-glycoprotein (PGP) substrate”.

In the case of `C#CCN[C@@H]1CCc2ccccc21` [rasagiline], the neuroprotective disease-modifying effects ([19]; 1 mg) is listed as “possible disease-modifying effects” and the neuroprotective disease-modifying effects ([19]; 2 mg dose, 1176 subjects) is listed as “failed to show neuroprotective disease-modifying effects”.
